Assay results published in ChEMBL document CHEMBL2021883, “Amino acid, dipeptide and pseudodipeptide conjugates of ring-substituted 8-aminoquinolines: synthesis and evaluation of anti-infective, β-haematin inhibition and cytotoxic activities” (Eur J Med Chem, 2012).
pIC50: −log10 of the molar value. Converted amounts (≈) assume the structure as drawn. The source made the active and inactive calls. Unless noted, the rule behind the calls is not given here.

Columns and labels:
Staphylococcus aureus [1] = assay: Antimicrobial activity against methicillin-resistant Staphylococcus aureus ATCC 43300 by CLSI method; format: functional, organism-based
Pseudomonas aeruginosa = assay: Antimicrobial activity against Pseudomonas aeruginosa ATCC 27853 by CLSI method; format: functional, organism-based
In short: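 Antibacterial testing used CLSI/NCCLS broth dilution for aerobically growing bacteria, with 20 as the highest test concentration.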

Vero = assay: Cytotoxicity against african green monkey Vero cells upto 23.8 […] by neutral dye assay; format: cell-based, Chlorocebus sabaeus
In short: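 Vero monkey kidney cells were exposed to compound up to a highest concentration of 23.8, with viability read by neutral red uptake.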

Plasmodium falciparum [2] = assay: Antimalarial activity against chloroquine-resistant Plasmodium falciparum W2 assessed as plasmodial LDH activity; format: functional, organism-based
Leishmania donovani = assay: Antileishmanial activity against Leishmania donovani promastigote by Alamar Blue assay; format: functional, organism-based
Escherichia coli = assay: Antimicrobial activity against Escherichia coli ATCC 35218 by CLSI method; format: functional, organism-based
Staphylococcus aureus [3] = assay: Antimicrobial activity against Staphylococcus aureus ATCC 29213 by CLSI method; format: functional, organism-based
Plasmodium falciparum [4] = assay: Antimalarial activity against chloroquine-sensitive Plasmodium falciparum D6 assessed as plasmodial LDH activity; format: functional, organism-based
[5] = Inhibition of beta-hematin formation; format: functional
[6] = system: Mycobacterium intracellulare; assay: Antimicrobial activity against Mycobacterium intracellulare ATCC 23068 by Franzblau method; format: functional, organism-based
Aspergillus fumigatus = assay: Antifungal activity against Aspergillus fumigatus; format: functional, organism-based
In short: (§1)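 Yeasts and A. fumigatus were tested by broth microdilution following the NCCLS antifungal standards. The highest test concentration was 20.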

Cryptococcus neoformans = assay: Antifungal activity against Cryptococcus neoformans; format: functional, organism-based; in short: as §1
Candida albicans [7] = assay: Antifungal activity against Candida albicans at 20 ug/ml; format: functional, organism-based
In short: (§2)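 Broth dilution antifungal testing followed the NCCLS reference method for yeasts, with 20 as the highest test concentration. MIC was the lowest concentration with no detectable growth. MFC was the lowest concentration killing the organism.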

Candida albicans [8] = assay: Fungicidal activity against Candida albicans at 20 ug/ml; format: functional, organism-based; in short: as §2
[9] = Selectivity index, ratio of IC50 for african green monkey Vero cells to IC50 for chloroquine-resistant Plasmodium falciparum W2; format: toxicity, cell-based; conditions: Vero cells versus Plasmodium falciparum W2, read-out: Ratio IC50
[10] = Leishmania donovani, read-out: IC50

SMILES | Activity (Staphylococcus aureus [1]) | Activity (Pseudomonas aeruginosa) | IC50 (Vero) | IC50 (Plasmodium falciparum [2]) | IC50 (Leishmania donovani) | IC90 (Leishmania donovani) | Activity (Escherichia coli) | Activity (Staphylococcus aureus [3]) | IC50 (Plasmodium falciparum [4]) | pIC50 [5] | Activity [6] | further results
COc1cc(NC(C)CCCNC(=O)CC[C@@H](NC(=O)[C@H](N)CCCN)C(=O)O)c2ncccc2c1 (some centres not stated) | inactive | inactive | Non-toxic | Not Active | Not Active | inactive | inactive | inactive | Not Active | < 3.00 | inactive | –
COc1cc(NC(C)CCCNC(=O)C[C@@H](NC(=O)[C@H](N)CCCCN)C(=O)O)c2nc(C(C)(C)C)ccc2c1 (some centres not stated) | inactive | inactive | Non-toxic | Not Active | Not Active | inactive | inactive | inactive | Not Active | < 3.00 | inactive | –
COc1cc(NC(C)CCCNC(=O)CC[C@H](NC(=O)[C@@H](N)CCCCN)C(=O)O)c2ncccc2c1 (some centres not stated) | inactive | inactive | Non-toxic | Not Active | Not Active | inactive | inactive | inactive | Not Active | – | inactive | –
COc1cc(NC(C)CCCNC(=O)C[C@H](NC(=O)[C@@H](N)CCCN)C(=O)O)c2ncccc2c1 (some centres not stated) | inactive | inactive | – | – | – | – | inactive | inactive | – | – | inactive | –
COc1cc(NC(C)CCCN)c2ncccc2c1 (configuration not stated) [PRIMAQUINE] | – | – | Non-toxic | – | – | inactive | – | – | – | < 3.00 | – | –
COc1cc(NC(C)CCCN)c2nc(C(C)(C)C)ccc2c1 (configuration not stated) | – | – | – | – | – | – | – | – | – | 5.54 | – | –
COc1cc(NC(C)CCCNC(=O)CC[C@@H](NC(=O)[C@H](N)CCCNC(=N)N)C(=O)O)c2ncccc2c1 (some centres not stated) | inactive | inactive | Non-toxic | Not Active | Not Active | inactive | inactive | inactive | Not Active | < 3.00 | inactive | –
COc1cc(NC(C)CCCNC(=O)C[C@@H](NC(=O)[C@H](N)CCCN)C(=O)O)c2ncccc2c1 (some centres not stated) | inactive | inactive | Non-toxic | Not Active | Not Active | inactive | inactive | inactive | Not Active | < 3.00 | inactive | Activity (Aspergillus fumigatus): inactive; IC50 (Cryptococcus neoformans): 7 µg/mL (≈ 14.3 µM); MFC (Cryptococcus neoformans): 10 µg/mL (≈ 20.5 µM); MIC (Cryptococcus neoformans): 10 µg/mL (≈ 20.5 µM); Activity (Candida albicans [7]): inactive; Activity (Candida albicans [8]): inactive
COc1cc(NC(C)CCCNC(=O)CC[C@@H](NC(=O)[C@H](N)CCCN)C(=O)O)c2nc(C(C)(C)C)ccc2c1 (some centres not stated) | inactive | inactive | Non-toxic | Not Active | Not Active | inactive | inactive | inactive | Not Active | < 3.00 | inactive | –
COc1cc(NC(C)CCCNC(=O)CC[C@H](NC(=O)[C@@H](N)CCCN)C(=O)O)c2nc(C(C)(C)C)ccc2c1 (some centres not stated) | inactive | inactive | Non-toxic | Not Active | Not Active | inactive | inactive | inactive | Not Active | < 3.00 | inactive | Activity (Aspergillus fumigatus): inactive; IC50 (Cryptococcus neoformans): 15 µg/mL (≈ 26.8 µM); MFC (Cryptococcus neoformans): 20 µg/mL (≈ 35.8 µM); MIC (Cryptococcus neoformans): 20 µg/mL (≈ 35.8 µM); Activity (Candida albicans [7]): inactive; Activity (Candida albicans [8]): inactive
N=C(N)c1ccc(OCCCCCOc2ccc(C(=N)N)cc2)cc1 [PENTAMIDINE] | – | – | – | – | – | – | – | – | – | – | – | IC90 (Leishmania donovani; Leishmania donovani): 3.8 µg/mL (≈ 11.2 µM)
COc1cc(NC(C)CCCNC(=O)CC[C@H](NC(=O)[C@@H](N)CCCCN)C(=O)O)c2nc(C(C)(C)C)ccc2c1 (some centres not stated) | inactive | inactive | Non-toxic | Not Active | Not Active | inactive | inactive | inactive | Not Active | < 3.00 | inactive | Activity (Aspergillus fumigatus): inactive; IC50 (Cryptococcus neoformans): 15 µg/mL (≈ 26.2 µM); MFC (Cryptococcus neoformans): 20 µg/mL (≈ 34.9 µM); MIC (Cryptococcus neoformans): 20 µg/mL (≈ 34.9 µM); Activity (Candida albicans [7]): inactive; Activity (Candida albicans [8]): inactive
COc1cc(NC(C)CCCNC(=O)CC[C@@H](NC(=O)[C@H](N)CCCNC(=N)N)C(=O)O)c2nc(C(C)(C)C)ccc2c1 (some centres not stated) | inactive | inactive | Non-toxic | Not Active | Not Active | inactive | inactive | inactive | Not Active | < 3.00 | inactive | –
COc1cc(NC(C)CCCNC(=O)NCCCC[C@H](N)C(=O)O)c2ncccc2c1 (some centres not stated) | inactive | inactive | Non-toxic | Not Active | Not Active | inactive | inactive | inactive | Not Active | < 3.00 | inactive | –
COc1cc(NC(C)CCCNC(=O)[C@H](CCCNC(=N)N)NC(=O)[C@@H](N)CCCNC(=N)N)c2ncccc2c1 (some centres not stated) | inactive | inactive | Non-toxic | – | Not Active | inactive | inactive | inactive | Not Active | 4.09 | inactive | Activity (Aspergillus fumigatus): inactive; IC50 (Cryptococcus neoformans): 4.5 µg/mL (≈ 7.87 µM); MFC (Cryptococcus neoformans): 10 µg/mL (≈ 17.5 µM); MIC (Cryptococcus neoformans): 10 µg/mL (≈ 17.5 µM); IC50 (Plasmodium falciparum [2]; Plasmodium falciparum, W2, read-out: IC50): 4.76 µg/mL (≈ 8.33 µM); selectivity ratio [9]: > 5; Activity (Candida albicans [7]): inactive; Activity (Candida albicans [8]): inactive
COc1cc(NC(C)CCCNC(=O)CC[C@@H](NC(=O)[C@H](N)CCCCN)C(=O)O)c2ncccc2c1 (some centres not stated) | inactive | inactive | Non-toxic | Not Active | – | – | inactive | inactive | Not Active | < 3.00 | inactive | IC90 (Leishmania donovani; Leishmania donovani): 36 µg/mL (≈ 69.7 µM); IC50 (Leishmania donovani; [10]): 20.1 µg/mL (≈ 38.9 µM)
COc1cc(NC(C)CCCNC(=O)NCCC[C@@H](N)C(=O)O)c2ncccc2c1 (some centres not stated) | inactive | inactive | Non-toxic | Not Active | Not Active | inactive | inactive | inactive | Not Active | < 3.00 | inactive | –
COc1cc(NC(C)CCCNC(=O)[C@@H](CCCCN)NC(=O)[C@H](N)CCCCN)c2ncccc2c1 (some centres not stated) | inactive | inactive | Non-toxic | Not Active | – | – | inactive | inactive | Not Active | 3.51 | inactive | Activity (Aspergillus fumigatus): inactive; IC50 (Cryptococcus neoformans): 3.5 µg/mL (≈ 6.79 µM); MFC (Cryptococcus neoformans): 5 µg/mL (≈ 9.7 µM); MIC (Cryptococcus neoformans): 5 µg/mL (≈ 9.7 µM); IC90 (Leishmania donovani; Leishmania donovani): 7 µg/mL (≈ 13.6 µM); IC50 (Leishmania donovani; [10]): 3.5 µg/mL (≈ 6.79 µM); Activity (Candida albicans [7]): inactive; Activity (Candida albicans [8]): inactive
O=C(O)c1cn(C2CC2)c2cc(N3CCNCC3)c(F)cc2c1=O [CIPROFLOXACIN] | – | – | – | – | – | – | – | – | – | – | – | MIC [6]: 0.63 µg/mL (≈ 1.9 µM)
COc1cc(NC(C)CCCNC(=O)CC[C@H](NC(=O)[C@@H](N)CCCN)C(=O)O)c2ncccc2c1 (some centres not stated) | inactive | inactive | Non-toxic | Not Active | Not Active | inactive | inactive | inactive | Not Active | < 3.00 | inactive | –
COc1cc(NC(C)CCCNC(=O)NCCCC[C@H](N)C(=O)O)c2nc(C(C)(C)C)ccc2c1 (some centres not stated) | inactive | inactive | Non-toxic | Not Active | Not Active | inactive | inactive | inactive | Not Active | < 3.00 | inactive | –
